Results reported in ChEMBL document CHEMBL1287796, “Discovery of new chemotype dipeptidyl peptidase IV inhibitors having (R)-3-amino-3-methyl piperidine as a pharmacophore” (Bioorg Med Chem Lett, 2010).
Activity calls are given as the source filed them. The rule behind the calls is not given here.

Legend:
Dipeptidyl peptidase 8 = Dipeptidyl peptidase 8 (Homo sapiens, UniProt Q6V1X1); assay: Inhibition of DPP8
Dipeptidyl peptidase 9 = Dipeptidyl peptidase 9 (Homo sapiens, UniProt Q86TI2); assay: Inhibition of DPP9
Chain of Dipeptidyl peptidase 9 (Q86TI2 whole entry): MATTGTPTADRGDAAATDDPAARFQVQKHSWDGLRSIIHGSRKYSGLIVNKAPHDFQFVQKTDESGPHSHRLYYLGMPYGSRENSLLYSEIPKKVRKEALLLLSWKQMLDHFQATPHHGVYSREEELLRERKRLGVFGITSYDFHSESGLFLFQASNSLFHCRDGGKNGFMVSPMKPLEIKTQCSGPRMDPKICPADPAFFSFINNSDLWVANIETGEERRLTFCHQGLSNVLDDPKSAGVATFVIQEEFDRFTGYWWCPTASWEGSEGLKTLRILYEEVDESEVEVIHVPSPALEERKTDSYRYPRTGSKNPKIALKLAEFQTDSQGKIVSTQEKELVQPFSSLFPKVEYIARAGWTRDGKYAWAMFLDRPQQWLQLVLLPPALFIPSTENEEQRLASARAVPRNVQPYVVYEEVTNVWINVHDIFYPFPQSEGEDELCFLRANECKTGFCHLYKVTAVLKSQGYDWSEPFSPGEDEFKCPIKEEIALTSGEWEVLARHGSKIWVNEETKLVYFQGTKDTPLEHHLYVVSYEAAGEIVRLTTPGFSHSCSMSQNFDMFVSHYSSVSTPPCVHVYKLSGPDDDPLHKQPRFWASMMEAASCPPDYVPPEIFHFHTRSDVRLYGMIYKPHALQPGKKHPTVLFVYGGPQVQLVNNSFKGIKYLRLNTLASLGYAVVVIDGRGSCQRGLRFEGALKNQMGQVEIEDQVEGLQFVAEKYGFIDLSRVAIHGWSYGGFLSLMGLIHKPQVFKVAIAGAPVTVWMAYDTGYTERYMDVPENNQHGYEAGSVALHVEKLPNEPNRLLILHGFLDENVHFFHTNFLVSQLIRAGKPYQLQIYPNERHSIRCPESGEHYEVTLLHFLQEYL

Cytochrome P450 1A2 = molecular target: T1, Cytochrome P450 1A2 (Homo sapiens, UniProt P05177); assay: Inhibition of CYP1A2 in human liver microsomes after 10 mins; assay type: ADME, Microsome
T1 sequence (P05177 whole entry): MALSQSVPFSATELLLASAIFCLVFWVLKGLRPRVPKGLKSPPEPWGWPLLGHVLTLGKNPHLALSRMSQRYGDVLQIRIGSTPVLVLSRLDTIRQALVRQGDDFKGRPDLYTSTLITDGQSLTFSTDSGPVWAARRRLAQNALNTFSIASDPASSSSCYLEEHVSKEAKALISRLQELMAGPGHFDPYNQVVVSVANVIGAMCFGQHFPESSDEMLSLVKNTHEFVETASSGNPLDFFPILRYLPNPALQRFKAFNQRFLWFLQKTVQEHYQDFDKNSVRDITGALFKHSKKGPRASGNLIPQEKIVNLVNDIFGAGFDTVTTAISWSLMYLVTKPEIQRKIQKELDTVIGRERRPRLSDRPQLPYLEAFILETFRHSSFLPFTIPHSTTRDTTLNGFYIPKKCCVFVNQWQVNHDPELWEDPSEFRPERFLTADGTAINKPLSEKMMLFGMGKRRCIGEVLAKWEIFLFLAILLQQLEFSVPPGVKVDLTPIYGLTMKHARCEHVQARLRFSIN
In short: (§1)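 Human liver microsomes incubated with test compound and NADPH for 10 min; CYP isoform inhibition reported as IC50.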

Cytochrome P450 2D6 = Cytochrome P450 2D6 (Homo sapiens, UniProt P10635); assay: Inhibition of CYP2D6 in human liver microsomes after 10 mins; assay type: ADME, Microsome; in short: as §1
Chain of Cytochrome P450 2D6 (P10635 whole entry): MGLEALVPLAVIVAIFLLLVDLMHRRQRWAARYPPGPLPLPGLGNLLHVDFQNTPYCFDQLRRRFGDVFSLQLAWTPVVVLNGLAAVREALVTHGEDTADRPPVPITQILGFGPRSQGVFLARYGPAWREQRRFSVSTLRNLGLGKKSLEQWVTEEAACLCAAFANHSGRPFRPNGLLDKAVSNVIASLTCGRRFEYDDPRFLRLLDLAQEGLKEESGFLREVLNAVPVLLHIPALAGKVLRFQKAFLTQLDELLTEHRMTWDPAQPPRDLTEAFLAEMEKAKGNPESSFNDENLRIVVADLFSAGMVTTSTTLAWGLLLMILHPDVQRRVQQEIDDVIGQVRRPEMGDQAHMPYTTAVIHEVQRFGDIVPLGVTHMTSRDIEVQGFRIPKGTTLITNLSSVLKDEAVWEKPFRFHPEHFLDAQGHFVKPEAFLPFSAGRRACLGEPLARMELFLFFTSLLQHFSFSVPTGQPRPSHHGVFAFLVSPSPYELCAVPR

Cytochrome P450 3A4 = Cytochrome P450 3A4 (Homo sapiens, UniProt P08684); assay: Inhibition of CYP3A4 in human liver microsomes after 10 mins; assay type: ADME, Microsome; in short: as §1
Chain of Cytochrome P450 3A4 (P08684 whole entry): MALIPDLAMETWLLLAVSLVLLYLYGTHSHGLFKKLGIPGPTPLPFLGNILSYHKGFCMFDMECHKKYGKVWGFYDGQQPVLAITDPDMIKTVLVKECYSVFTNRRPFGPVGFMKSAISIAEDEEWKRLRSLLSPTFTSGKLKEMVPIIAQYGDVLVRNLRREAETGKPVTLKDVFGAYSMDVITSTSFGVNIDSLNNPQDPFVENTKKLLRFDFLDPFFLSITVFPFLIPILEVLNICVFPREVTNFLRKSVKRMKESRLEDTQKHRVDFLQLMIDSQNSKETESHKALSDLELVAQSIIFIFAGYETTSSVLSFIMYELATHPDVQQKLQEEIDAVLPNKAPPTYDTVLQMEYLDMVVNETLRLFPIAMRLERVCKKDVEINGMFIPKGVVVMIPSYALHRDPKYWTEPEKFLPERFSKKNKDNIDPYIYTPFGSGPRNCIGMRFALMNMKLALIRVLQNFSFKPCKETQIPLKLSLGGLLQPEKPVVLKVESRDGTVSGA

Liver microsomes [1] = assay: Metabolic stability in human liver microsomes at 10 uM after 39 mins; assay type: ADME, Microsome; settings: 0.5 h, in the assay text read “30 mins” for “39 mins”
In short: (§2)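 Compound incubated for 30 min with hepatic microsomes (human or rat) plus NADPH. Metabolic stability is expressed as clearance in ml/min/mg protein.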

Liver microsomes [2] = assay: Metabolic stability in rat liver microsomes at 10 uM after 39 mins; assay type: ADME, Microsome; settings: 0.5 h, in the assay text read “30 mins” for “39 mins”; in short: as §2
[3] = Clearance in rat at 1 mg/kg, iv; assay type: ADME, organism-based; design: dose 1 mg/kg, route intravenous; settings: in vivo
[4] = Volume of distribution at steady state in rat at 1 mg/kg, iv; assay type: ADME, organism-based; design: dose 1 mg/kg, route intravenous; settings: in vivo, read-out: Vdss
[5] = Half life in rat at 10 mg/kg, po; assay type: ADME, organism-based; design: dose 10 mg/kg, route oral; settings: in vivo
[6] = Oral bioavailability in rat at 10 mg/kg; assay type: ADME, organism-based; settings: in vivo
[7] = Protein binding in human serum; assay type: ADME, cell-free; settings: read-out: PB (converted)
[8] = Tmax in rat at 1 mg/kg, iv and 10 mg/kg, po; assay type: ADME, organism-based; settings: in vivo
Rattus norvegicus [9] = species on record: Rattus norvegicus; settings: Zucker-Fatty, 1 mg/kg
Rattus norvegicus [10] = species on record: Rattus norvegicus; settings: Zucker-Fatty, 1 mg/kg; remark: listed apart in the source
[11] = Lipophilicity, log P of the compound; assay type: physicochemical; settings: octanol/water

Chain of Dipeptidyl peptidase 8 (Q6V1X1 whole entry): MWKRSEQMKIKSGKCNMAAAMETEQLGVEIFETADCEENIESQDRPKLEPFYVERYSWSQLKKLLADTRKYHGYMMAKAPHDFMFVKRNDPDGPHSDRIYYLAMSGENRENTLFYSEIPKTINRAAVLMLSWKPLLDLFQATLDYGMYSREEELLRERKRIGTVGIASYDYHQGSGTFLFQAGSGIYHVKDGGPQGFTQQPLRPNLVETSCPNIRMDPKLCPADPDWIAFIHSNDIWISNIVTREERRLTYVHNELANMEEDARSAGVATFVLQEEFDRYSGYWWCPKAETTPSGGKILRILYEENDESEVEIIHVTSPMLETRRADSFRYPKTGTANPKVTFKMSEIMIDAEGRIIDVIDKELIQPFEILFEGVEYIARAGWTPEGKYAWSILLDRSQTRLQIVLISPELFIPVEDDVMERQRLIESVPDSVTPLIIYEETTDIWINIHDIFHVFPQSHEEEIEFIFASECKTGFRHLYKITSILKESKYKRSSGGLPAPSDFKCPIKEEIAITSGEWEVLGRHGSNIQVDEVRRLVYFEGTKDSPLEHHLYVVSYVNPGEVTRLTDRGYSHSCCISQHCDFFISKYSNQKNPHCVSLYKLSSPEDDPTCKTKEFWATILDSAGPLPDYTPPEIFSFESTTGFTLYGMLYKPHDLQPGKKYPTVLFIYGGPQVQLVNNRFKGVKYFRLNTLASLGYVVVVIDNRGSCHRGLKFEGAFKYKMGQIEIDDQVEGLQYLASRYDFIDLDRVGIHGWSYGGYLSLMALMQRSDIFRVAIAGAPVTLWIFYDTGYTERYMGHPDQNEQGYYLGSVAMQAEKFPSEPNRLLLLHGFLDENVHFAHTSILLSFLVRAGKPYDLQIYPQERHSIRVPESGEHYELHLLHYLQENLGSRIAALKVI

SMILES | IC50 (Dipeptidyl peptidase 8) [µM] | IC50 (Dipeptidyl peptidase 9) [µM] | IC50 (Cytochrome P450 1A2) [µM] | IC50 (Cytochrome P450 2D6) [µM] | IC50 (Cytochrome P450 3A4) [µM] | Microsomal clearance (Liver microsomes [1]) [µL/min/mg] | Microsomal clearance (Liver microsomes [2]) [µL/min/mg] | other results
Cc1ccc(F)cc1Cn1c(N2CCC[C@@](C)(N)C2)cc2c1c(=O)n(C)c(=O)n2C.Cl | > 10 | > 10 | > 40 | > 40 | 20.2 | 56 | 13 | clearance [3]: 51.5 mL/min/kg; Vd [4]: 14.4 L/kg; half-life [5]: 4.69 h; bioavailability [6]: 69.3%; fraction unbound [7]: 0.049; Tmax [8]: 3 h; inhibition (Rattus norvegicus [9]): Active; inhibition (Rattus norvegicus [10]): Active
Cn1cnc2cc(N3CCC[C@@](C)(N)C3)n(Cc3ccccc3C#N)c2c1=O | > 10 | > 10 | – | – | – | – | – | –
Cl.Cn1c(=O)c2c(cc(N3CCC[C@@](C)(N)C3)n2Cc2cc(F)ccc2Cl)n(CCCO)c1=O | > 10 | > 10 | > 40 | 0.2 | 7.7 | 16 | 17 | –
Cn1cnc2cc(N3CCC[C@@](C)(N)C3)n(Cc3cc(F)ccc3Cl)c2c1=O | > 10 | > 10 | – | – | – | – | – | –
CCOCCCn1c(=O)n(C)c(=O)c2c1cc(N1CCC[C@@](C)(N)C1)n2Cc1cc(F)ccc1Cl | > 10 | > 10 | – | – | – | – | – | –
Cc1ccc(F)cc1Cn1c(N2CCC[C@@](C)(N)C2)cc2ncn(C)c(=O)c21.Cl | > 10 | > 10 | > 40 | 14.3 | 11.9 | 48 | 264 | –
Cn1cnc2cc(N3CCC[C@@](C)(N)C3)n(Cc3cc(F)ccc3C#N)c2c1=O | > 10 | > 10 | – | – | – | – | – | –
Cn1c(=O)c2c(cc(N3CCC[C@@](C)(N)C3)n2Cc2ccccc2C#N)n(C)c1=O | > 10 | > 10 | – | – | – | – | – | logP [11]: 0.28
CCn1c(=O)n(C)c(=O)c2c1cc(N1CCC[C@@](C)(N)C1)n2Cc1cc(F)ccc1C#N.Cl | > 10 | > 10 | 26.8 | 0.4 | 9.4 | 21 | < 10 | –
CN(C)C(=O)Cn1c(=O)n(C)c(=O)c2c1cc(N1CCC[C@@](C)(N)C1)n2Cc1cc(F)ccc1Cl.Cl | > 10 | > 10 | 26.3 | < 0.165 | 13.4 | 19 | < 10 | –
Cl.Cn1c(=O)c2c(cc(N3CCC[C@@](C)(N)C3)n2Cc2cc(F)ccc2Cl)n(C)c1=O | > 10 | > 10 | > 40 | 3.4 | 10.2 | 82 | 46 | –
